# Bioassay records from PubChem BioAssay.
# Sampled rows, rich in hits. Any-hit rate of the full collection: about 2.6%.
# RAM network inh: yeast RAM network inhibition | S. cerevisiae dse1pr::URA3 reporter, 5-FOA growth OD615, 2 d; analog-sensitive cbk1-as2 kinase mutant strain | inhibition, % at 50 µM | 190,000 tested, 1.8% active;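 active = inhibition above a set limit, 3 SD over mean compound inhibition, cut at about 8.4% in these data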;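 note: 0% = DMSO-only wells with no growth and 100% = 10 µM 1-NA-PP1 full growth; inhibition rescues growth on 5-FOA so higher OD means more RAM inhibition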
# Yeast life ext: extends the lifespan of yeast; inhibition of the nicotinamide effect, % at 10 µM; S. cerevisiae growth with nicotinamide, OD615; deaD strain in restrictive glucose medium; 130,000 tested, 0.68% active; AID 775;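 active = inhibition above a set limit, placed 3 SD over the median of all compounds, cut at about 26% in these data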;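 note: 0% = nicotinamide-treated wells and 100% = cells grown without nicotinamide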
#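 Measured by: optical density (absorbance) at 615 nm; System: modified budding yeast, DeaD strain; Medium: restrictive CSMM-D dextrose medium; Timing: 4 h preincubation then 48 h treatment at 30 °C.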
# Yeast growth inh: yeast BB579 growth reduction in restrictive medium | S. cerevisiae BB579 growth, OD615, 48 h | inhibition, % at 10 µM | 140,000 tested, 0.51% active | AID 804;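 active = inhibition above a set limit, 3 SD over the mean compound inhibition, cut at about 44% in these data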
#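 Detection: OD615 turbidity measurement; Material: Saccharomyces cerevisiae DeaD strain BB579, replicative lifespan model yeast; Timing: 48 h exposure, 30 °C; Doses: single 10 µM dose; Medium: CSMM-D restrictive synthetic medium containing dextrose (glucose); Controls: amphotericin B at 10 µg/mL as positive control.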
# * = called active by the depositor; x = no result shown.
SMILES,RAM network inh,Yeast life ext,Yeast growth inh
Cc1ccc(Nc2nc(N)nc(CSc3nc4ccccc4s3)n2)cc1,9.8*,-20,-71
Clc1ccc2[nH]c3c(c2c1)CCc1cn[nH]c1-3,1,-29,100*
CCOC(=O)CSc1nnc(CSc2nc3sc4c(c3c(=O)[nH]2)CCC4)n1-c1ccccc1,1,-5,-27
O=C(OCc1nnc(-c2ccccc2)o1)c1ccc(Cl)cc1,1,x,x
CCOc1ccc(C(=O)Nc2ccc3c(c2)OCCO3)cc1[N+](=O)[O-],1,x,x
N/C(=N\OCc1ccc([N+](=O)[O-])cc1)c1ccncc1,-1,x,x
Cc1cccc(NCC(=O)N/N=C\c2cccc(Oc3ccccc3)c2)c1,3,-2,-25
Cc1ccc(-c2cccc(C(=O)NCc3ccccc3)n2)c2ccccc12,10*,3,-9
COc1ccc(N(CC(=O)N/N=C/c2ccc3c(c2)OCO3)S(=O)(=O)c2ccccc2)cc1,9.2*,x,x
CC1=NOC(=O)/C1=C/c1ccc(N(C)C)cc1,1,1,-24
CCOc1ccc(/C=N/OCC(=O)Nc2ccc(OCc3ccccc3)cc2)cc1OC,11*,-4,-26
Cn1c(C(C#N)C(=O)c2ccco2)nc2ccccc21 (stereo unspecified),2,-11,64*
Cc1ccc(S(=O)(=O)CCC(=O)OCn2nnc3ccccc3c2=O)cc1,2,x,x
CN=C1S/C(=C\c2ccc(N3CCOCC3)cc2C)C(=O)N1C,3,-3,-30
Cc1ccc(SCC(=O)Nc2cccc(NC(=O)c3ccco3)c2)cc1,2,-14,-49
O=C1N/C(=C/c2cccs2)C(=O)N1Cc1ccc(Br)cc1,2,x,x
COc1ccc(NC(=O)c2cc(-c3ccccc3OC)on2)cc1,2,-10,-17
Cc1ccc(NC(=O)CSc2nnc(-c3ccncc3)n2C)cc1S(=O)(=O)N1CCOCC1,1,x,x
Cc1cnc(NC(=O)CSc2nnc(Cc3ccccc3)n2C)s1,1,-4,-51
O=[N+]([O-])c1cc(-n2cnnn2)ccc1N1CCC(Cc2ccccc2)CC1,8.9*,35,-99
C=CCOc1ccc(/C(O)=C2\C(=O)C(=O)N(CCCOC)C2c2ccc(O)c(OC)c2)cc1 (stereo unspecified),6,-24,-14
COc1ccc(C(C)(C)C)cc1NC(=O)c1cc(S(=O)(=O)N(C)C)ccc1N1CCCC1,4,3,-22
Cc1nn(-c2ccccc2)c(N2CCCC2)c1/C=N/Nc1ccc(S(=O)(=O)Nc2ccccc2)cc1[N+](=O)[O-],9.0*,4,-8
COn1c(-c2ccc(Cl)cc2)nc2ccc(Cl)cc21,11*,-25,-9
CCOc1ccc(-n2c(SCC(=O)Nc3cc(C)on3)nnc2-c2c[nH]c3ccccc23)cc1,8.6*,-13,-40
SMILES,RAM network inh,Yeast life ext,Yeast growth inh
NC(=O)C1CCN(C(=O)CCC(=O)c2ccc(Br)cc2)CC1,1,x,x
CCOC(=O)COc1c(Br)cc(/C=C2\SC(=O)N(CC(=O)N3CCCC3)C2=O)cc1OC,11*,-11,-52
O=[N+]([O-])c1ccc2nc(-c3ccc(OC(F)F)cc3)cn2c1,3,x,x
COc1ccc(C(=O)NCc2ccc(-n3cccc3)cc2)cc1OC,2,x,x
CCCCc1ccc(NC(=S)NCc2cccc(OC)c2)cc1,2,x,x
COc1ccccc1-c1cc(C(=O)Nc2ccccc2SC)no1,9.0*,-10,-44
CC(C)(C)C(=O)CNCC(=O)C(C)(C)C,1,x,x
O=C(O)c1cc2nc(-c3ccccc3)cc(-c3ccccc3)n2n1,-2,x,x
S=C1NCCNC(=S)NCCOCCOCCOCCN1,-1,x,x
O=C(c1cc(COc2ccc(F)cc2Cl)on1)N1CCc2ccccc2C1,10*,x,x
COc1ccc(NC(=O)CSc2nnc(C)n2Cc2ccccc2)cc1,0,-5,7
Cc1nc(Nc2nc3ccccc3o2)nc(C)c1C,1,x,x
Cc1cccc(OCCNC(=O)c2cccc(Oc3ccc(C(F)(F)F)cc3[N+](=O)[O-])c2)c1,9.0*,2,-8
Cc1ccc(NC(=O)CN2C(=O)N/C(=C/c3ccc(C)o3)C2=O)cc1,1,-17,-55
O=C(Nc1cccc(S(=O)(=O)N2CCCCC2)c1)c1ccc2c(=O)n3c(nc2c1)CCCCC3,2,-4,-30
COc1ccc(-c2cc(C(F)(F)F)nc(NCc3cccs3)n2)cc1,6,-1,-23
